Cav32 inh = Cav3.2 calcium influx blockers – cell-based, Fluo-4 calcium fluorescence, FDSS, MLSMR library, primary screen | 4% of 100,000 active | B-score at 10 µM | Cav3.2-expressing cells; stronger effect = lower value | Voltage-dependent T-type calcium channel subunit alpha-1H (Homo sapiens), O95180;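 active = single-dose well whose peak fluorescence ratio is a statistical outlier from its plate by either plate-standardised score or position-corrected B-score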
Target sequence (O95180 whole entry, looked up): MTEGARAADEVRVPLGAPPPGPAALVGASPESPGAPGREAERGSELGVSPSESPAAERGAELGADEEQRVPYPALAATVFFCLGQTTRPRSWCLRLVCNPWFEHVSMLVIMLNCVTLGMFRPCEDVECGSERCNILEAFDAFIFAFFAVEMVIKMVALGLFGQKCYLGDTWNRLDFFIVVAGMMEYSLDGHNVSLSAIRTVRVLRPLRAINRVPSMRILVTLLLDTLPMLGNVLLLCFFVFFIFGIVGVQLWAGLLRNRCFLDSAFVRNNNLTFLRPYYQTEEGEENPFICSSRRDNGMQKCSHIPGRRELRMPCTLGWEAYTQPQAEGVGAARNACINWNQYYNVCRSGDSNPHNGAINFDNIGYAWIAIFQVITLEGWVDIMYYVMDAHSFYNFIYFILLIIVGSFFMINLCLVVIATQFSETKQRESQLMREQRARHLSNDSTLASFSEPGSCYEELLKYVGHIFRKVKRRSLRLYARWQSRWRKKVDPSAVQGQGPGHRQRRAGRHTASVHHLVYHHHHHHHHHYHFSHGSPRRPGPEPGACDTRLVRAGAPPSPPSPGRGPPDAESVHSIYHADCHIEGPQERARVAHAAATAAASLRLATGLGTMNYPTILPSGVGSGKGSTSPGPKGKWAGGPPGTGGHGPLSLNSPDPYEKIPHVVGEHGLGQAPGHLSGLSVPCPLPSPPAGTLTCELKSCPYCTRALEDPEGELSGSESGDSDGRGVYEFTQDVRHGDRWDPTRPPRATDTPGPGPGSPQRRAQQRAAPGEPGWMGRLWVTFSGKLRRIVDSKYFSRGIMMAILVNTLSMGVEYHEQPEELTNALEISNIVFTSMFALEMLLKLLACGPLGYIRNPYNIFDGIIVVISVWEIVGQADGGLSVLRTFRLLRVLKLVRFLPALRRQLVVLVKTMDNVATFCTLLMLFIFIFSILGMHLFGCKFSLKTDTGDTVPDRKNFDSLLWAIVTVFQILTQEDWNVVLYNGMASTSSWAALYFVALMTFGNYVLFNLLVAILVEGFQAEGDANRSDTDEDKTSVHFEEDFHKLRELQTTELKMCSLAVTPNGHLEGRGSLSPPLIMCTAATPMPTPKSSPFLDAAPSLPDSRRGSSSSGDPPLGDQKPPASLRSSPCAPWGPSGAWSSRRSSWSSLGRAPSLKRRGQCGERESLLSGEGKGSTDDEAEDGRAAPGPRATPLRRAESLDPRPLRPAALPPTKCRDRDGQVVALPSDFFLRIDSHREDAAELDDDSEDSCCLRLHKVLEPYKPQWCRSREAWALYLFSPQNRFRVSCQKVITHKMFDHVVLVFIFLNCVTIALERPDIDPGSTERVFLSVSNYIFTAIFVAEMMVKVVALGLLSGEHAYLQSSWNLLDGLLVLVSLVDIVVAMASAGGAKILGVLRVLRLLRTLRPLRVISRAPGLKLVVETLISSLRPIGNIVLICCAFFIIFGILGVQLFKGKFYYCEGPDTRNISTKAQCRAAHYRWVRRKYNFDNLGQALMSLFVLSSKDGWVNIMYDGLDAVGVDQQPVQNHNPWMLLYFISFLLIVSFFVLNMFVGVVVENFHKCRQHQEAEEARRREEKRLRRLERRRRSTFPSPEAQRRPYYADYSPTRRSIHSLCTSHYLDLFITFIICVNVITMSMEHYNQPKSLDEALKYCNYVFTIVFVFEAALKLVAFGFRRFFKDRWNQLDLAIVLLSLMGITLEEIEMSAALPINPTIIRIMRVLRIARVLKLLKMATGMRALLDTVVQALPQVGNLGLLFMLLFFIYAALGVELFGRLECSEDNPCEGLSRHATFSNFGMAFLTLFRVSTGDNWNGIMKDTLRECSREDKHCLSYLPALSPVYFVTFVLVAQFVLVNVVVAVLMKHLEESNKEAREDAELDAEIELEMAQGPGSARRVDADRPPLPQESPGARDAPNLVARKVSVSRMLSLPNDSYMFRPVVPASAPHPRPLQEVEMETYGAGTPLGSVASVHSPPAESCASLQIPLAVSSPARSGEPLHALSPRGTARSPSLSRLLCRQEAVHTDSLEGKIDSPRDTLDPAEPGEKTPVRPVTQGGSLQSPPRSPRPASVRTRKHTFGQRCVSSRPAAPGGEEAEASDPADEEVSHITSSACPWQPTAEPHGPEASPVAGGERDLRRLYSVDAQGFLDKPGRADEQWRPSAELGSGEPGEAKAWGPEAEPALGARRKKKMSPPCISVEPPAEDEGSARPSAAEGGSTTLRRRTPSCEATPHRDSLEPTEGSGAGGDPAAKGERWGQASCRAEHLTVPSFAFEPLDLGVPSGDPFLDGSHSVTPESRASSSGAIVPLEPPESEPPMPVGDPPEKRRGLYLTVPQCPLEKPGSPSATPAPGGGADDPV
PostGolgi yeast = phenotypic screen on post-Golgi transport, primary screen | post-Golgi transport phenotypic cell assay | inhibition, % at 10 µM | 0.9% of 98,000 active;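 note: yeast cells grown in 1536-well plates; yeast grown about 18 h at 30C before absorbance read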
E coli WT exp = growth inhibitors of wild-type E. coli, primary screen, strain BW25113, expanded library, OD600; OD600 absorbance; growth inhibition, % at 100 µM; 0.15% of 98,000 active;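 active = growth inhibition above about 50% at one test dose, limit read from the data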;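 note: growth measured after 20 h incubation at 37 °C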
PostGolgi ctrl = growth inhibition of yeast control strain, primary screen, counter-screen for post-Golgi transport modulator project. efflux-deficient yeast background strain, growth absorbance A615, 16 h. inhibition, % at 10 µM. 5% of 98,000 active
tolC growth inh = growth inhibitors of E. coli tolC mutant, primary screen, strain BW25113 ΔtolC::kan, 384-well. OD615. growth inhibition, % at 10 µM (by protocol). 2.2% of 65,000 active. AID 573, 2007;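 active = growth inhibition at or above a cutoff equal to the mean over every tested compound plus 3 SD, cut at about 60% in these data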;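 note: growth measured after 20 h incubation at 37 °C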
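signal = optical density read at 615 nm | test system = E. coli ΔtolC::kan strain BW25113 | timing = 20 h compound exposure of bacteria at 37 °C | buffer or medium = LB medium plus 50 µg/mL kanamycin | compound dosing = 10 µM final, single dose | evaluation = % inhibition of E. coli growth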
Large screens that a line does not name were inactive. Sampled rows, rich in hits. Any-hit rate of the full collection: about 8.4%. Cut-off read from the data, not from the text of the source, unless noted: active = inhibition above about 30%; inactive = the rest.

CC1Cc2ccccc2N1C(=O)Cn1nnc(-c2ccccc2NC(=O)C2CCC2)n1 (stereo not drawn)	PostGolgi ctrl 32
CN(C)CC(C(=O)c1ccccc1)c1ccccc1 (stereo not drawn)	PostGolgi ctrl 31
CCOc1ccc(/C=N/NC(=O)c2ccc(Cn3cc([N+](=O)[O-])cn3)o2)cc1	none (no result: tolC growth inh)
O=S(=O)(Nc1nc2ccccc2nc1N1CCN(c2ccccn2)CC1)c1ccc(Cl)cc1	Cav32 inh -4.7, PostGolgi ctrl 57, tolC growth inh 83
CCNC(=S)NNC(=O)c1csc2c1CCCC2	none (no result: tolC growth inh)
COc1ccc(Nc2nc(N)nc(CSc3nnc(N)s3)n2)cc1	PostGolgi yeast 32 (no result: tolC growth inh)
N=c1c(-c2nc3ccccc3[nH]2)cc(C(=O)c2cccs2)nn1-c1ccc(Cl)cc1	none (no result: PostGolgi yeast, E coli WT exp, PostGolgi ctrl, tolC growth inh)
CCO[C@H]1OC(C(=O)N2CCN(Cc3ccc4c(c3)OCO4)CC2)=C[C@@H](C2CC2)[C@@H]1CCCO	none (no result: PostGolgi yeast, E coli WT exp, PostGolgi ctrl, tolC growth inh)
C=CCn1c(SCC(=O)N2CCOCC2)nc2scc(-c3ccco3)c2c1=O	Cav32 inh 3.5
COc1ccc(/C=C/C(=O)NC(=S)NNC(=O)Cc2cccs2)cc1OC	none (no result: tolC growth inh)
Cn1c2ccccc2c2nn(-c3ccccc3)c(=O)cc21	none
Cc1ccc(C)c(OCCn2cc(/C=C(\C#N)C(=O)NCc3cccs3)c3ccccc32)c1	none (no result: tolC growth inh)
COc1ccccc1-c1nnc(SCC(=O)OC(C)C)o1	none
CCC(=O)N(Cc1cc(=O)[nH]c2ccccc12)C1CCCCC1	none
CC1(C)N=C(SCC(=O)Nc2ccc(Cl)cc2)C(c2ccccc2)=N1	Cav32 inh -5.2 (no result: tolC growth inh)
Cc1ccc(C2C(C#N)=C(N)SC(N)=C2C#N)cc1	PostGolgi ctrl 39.6 (no result: Cav32 inh)
O=C(Nc1cccc(-c2cn3cccnc3n2)c1)c1ccc(Br)o1	PostGolgi ctrl 33
CCC/C=C(\CCC)C(NC(=O)c1ccc(C(F)(F)F)cc1)c1ccccc1 (stereo not drawn)	none (no result: PostGolgi yeast, E coli WT exp, PostGolgi ctrl, tolC growth inh)
CC(=O)c1c(C)n([O-])c2cc(C)ccc2[n+]1=O	tolC growth inh 91
Cn1c(=O)c2c(nc(CN3CCN(C(=O)c4ccco4)CC3)n2CCCc2ccccc2)n(C)c1=O	PostGolgi ctrl 32 (no result: Cav32 inh)
C(=N\Nc1ncnc2sc3c(c12)CCC3)/c1ccncc1	none (no result: tolC growth inh)
O=C(OCc1cc(Cl)ccc1OC(F)F)c1cc(S(=O)(=O)O)ccc1O	none
O=C(COc1ccc(Cl)cc1Cl)N1CCCCCC1	none
Cc1ccc(C(O)P(=O)(OC2CCCCC2)OC2CCCCC2)cc1 (stereo not drawn)	Cav32 inh -4.2, PostGolgi ctrl 40 (no result: tolC growth inh)
O=C(NCCC1=CCCCC1)C(c1ccccc1)c1ccccc1	none (no result: tolC growth inh)
Cc1ccc(Nc2cc(C)nn2-c2nc(C)cc(C)n2)cc1	PostGolgi ctrl 38.9
CCOC(=O)CSc1nc(C)c2ccc(C)cc2n1	none (no result: PostGolgi yeast, E coli WT exp, PostGolgi ctrl, tolC growth inh)
Cc1cc2c(c(SCC(=O)NCCc3ccccc3)n1)C(=O)OC2	none (no result: tolC growth inh)
CCc1nnc(NC(=O)CCC(=O)N2CCN(c3ccccn3)CC2)s1	none (no result: Cav32 inh, tolC growth inh)
O=C(C(Cc1ccccc1)n1cccc1)N1CCc2ccccc21 (stereo not drawn)	Cav32 inh -6.2
CC(=O)Oc1ccc2ccccc2c1C(NC(=O)Cc1ccccc1)c1ccc(Cl)cc1 (stereo not drawn)	Cav32 inh -9.8 (no result: tolC growth inh)
Cn1c(C(=O)N2CCN(c3nc4ccccc4s3)CC2)cc2sccc21	PostGolgi ctrl 45
O=C(NCc1cn2ccsc2n1)c1cccs1	none
CN1CCN(c2ccc(Cl)cc2NC(=O)C2COc3ccccc3O2)CC1 (stereo not drawn)	Cav32 inh -4.5, PostGolgi ctrl 30
O=C(N/N=C/c1ccc(Cl)cc1)Nc1ccccc1	Cav32 inh -6.5 (no result: tolC growth inh)
CC(C)N=c1scc(-c2ccco2)n1/N=C/c1ccc(O)c(O)c1	PostGolgi ctrl 55.5 (no result: tolC growth inh)
O=C(CN1CCN(Cc2ccccc2F)C1=O)NCCc1ccc(Cl)cc1	none (no result: tolC growth inh)
FC(F)(F)c1nnc(-c2ccccc2)nc1N1CCOCC1	none (no result: tolC growth inh)
CN(C)C(=O)CCc1nc(-c2ccc(C(C)(C)C)cc2)no1	none
COc1ccc(/C=C2\NC(=S)N(CC3CCCO3)C2=O)c(OC)c1C (stereo not drawn)	none (no result: tolC growth inh)
C=CCOc1ccc2ccccc2c1/C=N/O	Cav32 inh -1.5 (no result: tolC growth inh)
